Laboratory results published in ChEMBL document CHEMBL1152671, “Structure-activity relationship studies of manzamine A: amidation of positions 6 and 8 of the beta-carboline moiety” (Bioorg Med Chem, 2009).
Values after ≈ are worked out from the molar mass of the structure shown. Active and inactive are the calls of the source.

Legend:
Plasmodium falciparum [1] = experiment: Antimalarial activity against chloroquine-sensitive Plasmodium falciparum D6 infected in African green monkey (Cercopithecus aethiops) Vero cells assessed as parasite LDH activity after 72 hrs; format: functional, organism-based
Plasmodium falciparum [2] = experiment: Antimalarial activity against chloroquine-resistant Plasmodium falciparum W2 infected in African green monkey (Cercopithecus aethiops) (Cercopithecus aethiops) Vero cells assessed as parasite LDH activity after 72 hrs; format: functional, organism-based
Vero = experiment: Cytotoxicity against african green monkey Vero cells up to 470 nM by neutral red assay; format: cell-based; conditions: chlorocebus sabaeus
Plasmodium berghei = experiment: Antimalarial activity against Plasmodium berghei NK65 infected in Swiss Webster mice (Mus musculus) assessed as inhibition of parasitaemia at 30 mg/kg, perorally daily for 3 consecutive days administered 2 hrs after infection measured on day 28 post infection; format: functional; conditions: route oral
Outline: (§1)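 Male Swiss Webster mice, 18–20 g, inoculated intraperitoneally with 2 × 10⁷ P. berghei NK-65 parasitized red blood cells taken from a donor mouse. Groups of 5 mice were dosed orally about 2 h post-infection, once daily on […], at 3.3, 10 or 30 mg/kg. Controls were vehicle and chloroquine 10 mg/kg. Mice were observed after each dose for toxicity signs. Parasitemia was read on Giemsa-stained tail-blood smears, with suppression on days 5 and 7 and cure defined as no parasitemia to day 28.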

Mus musculus = experiment: Toxicity in Swiss Webster mice (Mus musculus) infected with Plasmodium berghei NK65 at 30 mg/kg, perorally QD for 3 consecutive days administered 2 hrs after infection; format: organism-based; design: dose 30 mg/kg, route oral; conditions: in vivo, po; outline: as §1
Candida albicans [3] = experiment: Antifungal activity against Candida albicans by modified NCCLS method; format: functional, organism-based
Cryptococcus neoformans [4] = experiment: Antifungal activity against Cryptococcus neoformans by modified NCCLS method; format: functional, organism-based
Cryptococcus neoformans [5] = experiment: Antifungal activity against Cryptococcus neoformans after 24 hrs by alamar blue assay; format: functional
[6] = system: Mycobacterium intracellulare; experiment: Antibacterial activity against Mycobacterium intracellular by alamar blue assay; format: functional, organism-based
[7] = system: Mycobacterium intracellulare; experiment: Antibacterial activity against Mycobacterium intracellular after 24 hrs by alamar blue assay; format: functional
Aspergillus fumigatus [8] = experiment: Antifungal activity against Aspergillus fumigatus by modified NCCLS method; format: functional, organism-based
Escherichia coli = experiment: Antibacterial activity against Escherichia coli by modified NCCLS method; format: functional, organism-based
Pseudomonas aeruginosa = experiment: Antibacterial activity against Pseudomonas aeruginosa by modified NCCLS method; format: functional, organism-based
Candida albicans [9] = system: Candida albicans
Aspergillus fumigatus [10] = system: Aspergillus fumigatus
Candida albicans [11] = experiment: Antifungal activity against Candida albicans after 24 hrs by alamar blue assay
Aspergillus fumigatus [12] = experiment: Antifungal activity against Aspergillus fumigatus after 24 hrs by alamar blue assay
[13] = Therapeutic index, ratio of TC50 for african green monkey (Cercopithecus aethiops) Vero cells to IC50 for chloroquine-sensitive Plasmodium falciparum D6 infected in african green monkey (Cercopithecus aethiops) Vero cells; format: cell-based; conditions: read-out: TI
[14] = Therapeutic index, ratio of TC50 for african green monkey (Cercopithecus aethiops) Vero cells to IC50 for chloroquine-resistant Plasmodium falciparum W2 infected in african green monkey (Cercopithecus aethiops) Vero cells; format: cell-based; conditions: read-out: TI
[15] = Cryptococcus neoformans, read-out: IC50
[16] = Candida albicans, read-out: IC50

With `O=C(Nc1ccc2[nH]c3c(C4=C[C@@]5(O)CC/C=C\CCCCN6CC[C@@H]4[C@]4(C[C@@H]7/C=C\CCCCN7[C@H]45)C6)nccc3c2c1)C1CCCCC1` [6-CYCLOHEXAMIDOMANZAMINE A] the IC50 (Plasmodium falciparum [1]) was 0.034 µM, the IC50 (Plasmodium falciparum [2]) was 0.053 µM and the Activity (Vero) was “Non-toxic”. For the same molecule, the inhibition in vivo at 30 mg/kg (Plasmodium berghei) was 24%, the Activity (Mus musculus) was “Non-toxic” and the IC50 (Candida albicans [3]) was “Not Active”. For the same molecule, the IC50 (Cryptococcus neoformans [4]; [15]) was 22.3 µM, the MIC (Cryptococcus neoformans [5]) was “inactive” and the IC50 [6] was 1.26 µM. For the same molecule, the MIC [7] was 1.86 µM (≈ 1.25 µg/mL), the IC50 (Aspergillus fumigatus [8]) was “Not Active” and the Activity (Escherichia coli) was “inactive”. The Activity (Pseudomonas aeruginosa) was “inactive”, the MIC (Candida albicans [9]) was “inactive” and the MIC (Aspergillus fumigatus [10]) was “inactive”.
With `CCCCCC(=O)Nc1cccc2c1[nH]c1c(C3=C[C@@]4(O)CC/C=C\CCCCN5CC[C@@H]3[C@]3(C[C@@H]6/C=C\CCCCN6[C@H]34)C5)nccc12` [8-N-HEXAMIDOMANZAMINE A] the IC50 (Plasmodium falciparum [1]) was 0.032 µM, the IC50 (Plasmodium falciparum [2]) was 0.065 µM and the Activity (Vero) was “Non-toxic”. For the same molecule, the inhibition in vivo at 30 mg/kg (Plasmodium berghei) was 62%, the Activity (Mus musculus) was “Non-toxic” and the IC50 (Candida albicans [3]) was “Not Active”. For the same molecule, the IC50 (Cryptococcus neoformans [4]; [15]) was 3.78 µM, the MIC (Cryptococcus neoformans [5]) was “inactive” and the IC50 [6] was 0.03 µM. For the same molecule, the MIC [7] was 0.468 µM (≈ 0.31 µg/mL), the IC50 (Aspergillus fumigatus [8]) was “Not Active” and the Activity (Escherichia coli) was “inactive”. For the same molecule, the Activity (Pseudomonas aeruginosa) was “inactive”, the MIC (Candida albicans [9]) was “inactive” and the MIC (Aspergillus fumigatus [10]) was “inactive”.
With `CCCCCCC(=O)Nc1cccc2c1[nH]c1c(C3=C[C@@]4(O)CC/C=C\CCCCN5CC[C@@H]3[C@]3(C[C@@H]6/C=C\CCCCN6[C@H]34)C5)nccc12` [8-N-OCTAMIDOMANZAMINE A] the IC50 (Plasmodium falciparum [1]) was 0.055 µM, the IC50 (Plasmodium falciparum [2]) was 0.043 µM and the Activity (Vero) was “Non-toxic”. The IC50 (Candida albicans [3]) was “Not Active”, the IC50 (Cryptococcus neoformans [4]; [15]) was 1.01 µM and the MIC (Cryptococcus neoformans [5]) was 29 µM (≈ 19.6 µg/mL). For the same molecule, the IC50 [6] was 0.508 µM, the MIC [7] was 1.81 µM (≈ 1.23 µg/mL) and the IC50 (Aspergillus fumigatus [8]) was “Not Active”. The Activity (Escherichia coli) was “inactive”, the Activity (Pseudomonas aeruginosa) was “inactive” and the MIC (Candida albicans [9]) was “inactive”. For the same molecule, the MIC (Aspergillus fumigatus [10]) was “inactive”.
In the case of `CCCCC(=O)Nc1cccc2c1[nH]c1c(C3=C[C@@]4(O)CC/C=C\CCCCN5CC[C@@H]3[C@]3(C[C@@H]6/C=C\CCCCN6[C@H]34)C5)nccc12` [8-N-PENTAMIDOMANZAMINE A], the IC50 (Plasmodium falciparum [1]) is reported as 0.053 µM, the IC50 (Plasmodium falciparum [2]) is reported as 0.049 µM and the Activity (Vero) is reported as “Non-toxic”. The IC50 (Candida albicans [3]) was “Not Active”, the IC50 (Cryptococcus neoformans [4]; [15]) was 4.63 µM and the MIC (Cryptococcus neoformans [5]) was “inactive”. The IC50 [6] was 0.695 µM, the MIC [7] was 0.973 µM (≈ 0.63 µg/mL) and the IC50 (Aspergillus fumigatus [8]) was “Not Active”. The Activity (Escherichia coli) was “inactive”, the Activity (Pseudomonas aeruginosa) was “inactive” and the MIC (Candida albicans [9]) was “inactive”. The MIC (Aspergillus fumigatus [10]) was “inactive”.
In the case of `CC(C)(C)C(=O)Nc1cccc2c1[nH]c1c(C3=C[C@@]4(O)CC/C=C\CCCCN5CC[C@@H]3[C@]3(C[C@@H]6/C=C\CCCCN6[C@H]34)C5)nccc12` [8-PIVALAMIDOMANZAMINE A], the IC50 (Plasmodium falciparum [1]) is reported as 0.17 µM, the IC50 (Plasmodium falciparum [2]) is reported as 0.232 µM and the Activity (Vero) is reported as “Non-toxic”. For the same molecule, the IC50 (Candida albicans [3]) was “Not Active”, the IC50 (Cryptococcus neoformans [4]) was “Not Active” and the MIC (Cryptococcus neoformans [5]) was “inactive”. The IC50 [6] was 0.54 µM, the MIC [7] was 0.973 µM (≈ 0.63 µg/mL) and the IC50 (Aspergillus fumigatus [8]) was “Not Active”. For the same molecule, the Activity (Escherichia coli) was “inactive”, the Activity (Pseudomonas aeruginosa) was “inactive” and the MIC (Candida albicans [9]) was “inactive”. For the same molecule, the MIC (Aspergillus fumigatus [10]) was “inactive”.
In the case of `C[C@@H]1[C@H](O)[C@@H](C)/C=C/C=C/C=C/C=C/C=C/C=C/C=C/[C@H](O[C@@H]2O[C@H](C)[C@@H](O)[C@H](N)[C@@H]2O)C[C@@H]2O[C@](O)(C[C@@H](O)C[C@@H](O)[C@H](O)CC[C@@H](O)C[C@@H](O)CC(=O)O[C@H]1C)C[C@H](O)[C@H]2C(=O)O` [AMPHOTERICIN B], the IC50 (Candida albicans [3]; [16]) is reported as 0.487 µM, the MIC (Candida albicans [11]) is reported as 1.35 µM (≈ 1.25 µg/mL) and the IC50 (Cryptococcus neoformans [4]; [15]) is reported as 0.92 µM. The MIC (Cryptococcus neoformans [5]) was 2.71 µM (≈ 2.5 µg/mL), the IC50 (Aspergillus fumigatus [8]; Aspergillus fumigatus, read-out: IC50) was 1.62 µM and the MIC (Aspergillus fumigatus [12]) was 2.7 µM (≈ 2.5 µg/mL).
Work on `O[C@]12C=C(c3nccc4c3[nH]c3ccccc34)[C@@H]3CCN(CCCC/C=C\CC1)C[C@@]31C[C@@H]3/C=C\CCCCN3[C@H]12` [MANZAMINE A] yielded an IC50 (Plasmodium falciparum [1]) of 0.008 µM, an IC50 (Plasmodium falciparum [2]) of 0.011 µM and a selectivity ratio [13] of 44. It also gave a selectivity ratio [14] of 25, an IC50 (Candida albicans [3]; [16]) of 3.66 µM and an IC50 (Cryptococcus neoformans [4]; [15]) of 1.85 µM. For the same molecule, the MIC (Candida albicans [9]) was “inactive”.
